In ChEMBL document CHEMBL1139971, “RXR-LXR heterodimer modulators for the potential treatment of dyslipidemia” (Bioorg Med Chem Lett, 2007):
Values belong to the compound of their own block, whether it stands above or below them. Activity calls are given as the source filed them. The calls are words filed in the database; no cut-off is given here.

Key:
[1] = target: T1, Retinoic acid receptor RXR-alpha (Homo sapiens) (UniProt P19793); assay: Activity at RXRalpha by GAL4DNA cotransfection assay relative to 5-((3-(1-ethyl-4,4,6-trimethyl-2-oxo-1,2,3,4-tetrahydroquinolin-7-yl)-4-(trifluoromethoxy)phenyl)methylene)thiazolidine-2,4-dione
T1 sequence (whole entry): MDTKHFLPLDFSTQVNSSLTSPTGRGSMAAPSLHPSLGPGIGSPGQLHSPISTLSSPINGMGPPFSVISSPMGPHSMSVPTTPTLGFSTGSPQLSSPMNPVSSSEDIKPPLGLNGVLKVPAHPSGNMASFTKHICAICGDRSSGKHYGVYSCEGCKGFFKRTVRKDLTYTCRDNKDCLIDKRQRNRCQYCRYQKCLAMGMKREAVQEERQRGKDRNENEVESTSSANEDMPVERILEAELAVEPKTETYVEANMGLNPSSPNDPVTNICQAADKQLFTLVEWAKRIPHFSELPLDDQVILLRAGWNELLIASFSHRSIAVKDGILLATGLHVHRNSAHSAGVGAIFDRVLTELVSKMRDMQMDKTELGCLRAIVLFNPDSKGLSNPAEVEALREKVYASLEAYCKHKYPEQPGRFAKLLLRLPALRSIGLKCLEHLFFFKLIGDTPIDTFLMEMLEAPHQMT
Summary of the method: (§1)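 RXRα co-transfection assay using the yeast GAL4 DNA-binding domain fused to the RXRα ligand-binding domain, with a yeast promoter driving luciferase. EC50 is reported, and efficacy is given as % maximal activation versus the reference RXR agonist.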

[2] = target: T2, Retinoic acid receptor RXR-alpha (Homo sapiens, UniProt P19793); assay: (§2) Activity at RXRalpha by GAL4DNA cotransfection assay; summary of the method: as §1
T2 sequence (P19793 whole entry): T1 sequence (whole entry)

THP-1 = assay: Activation of RXR-LXR heterodimer in human THP1 cells assessed as induction of ABCA1 mRNA relative to 5-((3-(1-ethyl-4,4,6-trimethyl-2-oxo-1,2,3,4-tetrahydroquinolin-7-yl)-4-(trifluoromethoxy)phenyl)methylene)thiazolidine-2,4-dione; type: cell-based; parameters: concentration or dose not given beside the values
[3] = Activity at RXR-LXR heterodimer in human THP1 cells assessed as induction of ABCA1 mRNA; type: cell-based; settings: THP-1
Homo sapiens [4] = species on record: Homo sapiens; assay: Activity at RXR-PPARgamma in primary human preadipocytes assessed as induction of adipocytes fatty acid binding protein by bDNA assay relative to 5-((3-(1-ethyl-4,4,6-trimethyl-2-oxo-1,2,3,4-tetrahydroquinolin-7-yl)-4-(trifluoromethoxy)phenyl)methylene)thiazolidine-2,4-dione; type: cell-based
[5] = Activity at RXR-PPARgamma heterodimer in primary human preadipocytes assessed as induction of adipocytes fatty acid binding protein by bDNA assay; type: cell-based
[6] = target: T1, Retinoic acid receptor RXR-alpha (Homo sapiens); assay: as §2; summary of the method: as §1
Rattus norvegicus [7] = assay: Effect on serum triglyceride level in high cholesterol diet fed Sprague-Dawley rat at 1 mg/kg, po after 8 days relative to control; type: functional
Summary of the method: (§3)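 Male Sprague–Dawley rats were fed a high-cholesterol atherogenic diet ad libitum. After 6 days on the diet, oral dosing began at 0.3, 1, 3 or 10 mg/kg in 15% hydroxypropyl β-cyclodextrin, pH 10, for 8 days total. Serum total cholesterol, HDL-C, LDL-C and triglycerides and plasma Cmax were measured. Groups are compared with vehicle as mean ± SEM by one-way ANOVA with Dunnett's test.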

Rattus norvegicus [8] = assay: Effect on serum triglyceride level in high cholesterol diet fed Sprague-Dawley rat at 3 mg/kg, po after 8 days relative to control; type: functional; summary of the method: as §3
Rattus norvegicus [9] = assay: Effect on serum cholesterol level in high cholesterol diet fed Sprague-Dawley rat at 0.3 mg/kg, po after 8 days relative to control; type: functional; summary of the method: as §3
Rattus norvegicus [10] = assay: Effect on serum HDL-C level in high cholesterol diet fed Sprague-Dawley rat at 3 mg/kg, po after 8 days relative to control; type: functional; summary of the method: as §3
Rattus norvegicus [11] = assay: Effect on serum cholesterol level in high cholesterol diet fed Sprague-Dawley rat at 1 mg/kg, po after 8 days relative to control; type: functional; summary of the method: as §3
Rattus norvegicus [12] = assay: Effect on serum LDL-C level in high cholesterol diet fed Sprague-Dawley rat at 3 mg/kg, po after 8 days relative to control; type: functional; summary of the method: as §3
Rattus norvegicus [13] = assay: Effect on serum cholesterol level in high cholesterol diet fed Sprague-Dawley rat at 3 mg/kg, po after 8 days relative to control; type: functional; summary of the method: as §3
[14] = AUC in Sprague-Dawley rat at 3 mg/kg; type: ADME, organism-based; parameters: dose 3 mg/kg; settings: plasma
Summary of the method: (§4)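 Sprague–Dawley rats dosed at 3 mg/kg in 10% hydroxypropyl β-cyclodextrin (pH 10). Oral bioavailability, Cmax, AUC and terminal half-life were taken from the plasma profile.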

Rattus norvegicus [15] = assay: Effect on serum LDL-C level in high cholesterol diet fed Sprague-Dawley rat at 10 mg/kg, po after 8 days relative to control; type: functional; summary of the method: as §3
Rattus norvegicus [16] = assay: Effect on serum HDL-C level in high cholesterol diet fed Sprague-Dawley rat at 1 mg/kg, po after 8 days relative to control; type: functional; summary of the method: as §3
Rattus norvegicus [17] = assay: Effect on serum triglyceride level in high cholesterol diet fed Sprague-Dawley rat at 10 mg/kg, po after 8 days relative to control; type: functional; summary of the method: as §3
[18] = Cmax in high cholesterol diet fed Sprague-Dawley rat at 0.3 mg/kg, po; type: ADME, organism-based; parameters: dose 0.3 mg/kg, route oral; settings: in vivo; summary of the method: as §3
Rattus norvegicus [19] = assay: Effect on serum HDL-C level in high cholesterol diet fed Sprague-Dawley rat at 0.3 mg/kg, po after 8 days relative to control; type: functional; summary of the method: as §3
Rattus norvegicus [20] = assay: Effect on serum LDL-C level in high cholesterol diet fed Sprague-Dawley rat at 0.3 mg/kg, po after 8 days relative to control; type: functional; summary of the method: as §3
Mus musculus = species on record: Mus musculus; assay: Decrease in blood glucose level in db/db mouse after 11 days; type: functional, organism-based
Summary of the method: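 db/db mice, a diabetes model, were treated for 11 days and blood glucose was monitored.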

Rattus norvegicus [21] = assay: Effect on serum HDL-C level in high cholesterol diet fed Sprague-Dawley rat at 10 mg/kg, po after 8 days relative to control; type: functional; summary of the method: as §3
[22] = Half life in Sprague-Dawley rat at 3 mg/kg; type: ADME, organism-based; parameters: dose 3 mg/kg; settings: in vivo; summary of the method: as §4
[23] = Oral bioavailability in Sprague-Dawley rat at 3 mg/kg; type: ADME, organism-based; settings: in vivo; summary of the method: as §4
Rattus norvegicus [24] = assay: Effect on serum LDL-C level in high cholesterol diet fed Sprague-Dawley rat at 1 mg/kg, po after 8 days relative to control; type: functional; summary of the method: as §3
[25] = Cmax in Sprague-Dawley rat at 3 mg/kg; type: ADME, organism-based; parameters: dose 3 mg/kg; settings: in vivo; summary of the method: as §4
[26] = Cmax in high cholesterol diet fed Sprague-Dawley rat at 10 mg/kg, po; type: ADME, organism-based; parameters: dose 10 mg/kg, route oral; settings: in vivo; summary of the method: as §3
Rattus norvegicus [27] = assay: Effect on serum triglyceride level in high cholesterol diet fed Sprague-Dawley rat at 0.3 mg/kg, po after 8 days relative to control; type: functional; summary of the method: as §3
Rattus norvegicus [28] = assay: Effect on serum cholesterol level in high cholesterol diet fed Sprague-Dawley rat at 10 mg/kg, po after 8 days relative to control; type: functional; summary of the method: as §3
Homo sapiens [29] = species on record: Homo sapiens; assay: Activity at RXR-PPARgamma in primary human preadipocytes assessed as induction of adipocytes fatty acid binding protein by bDNA assay relative to rosiglitazone; type: cell-based

SMILES: Cc1cc2c(cc1-c1cc(/C=C/C(=O)O)ccc1OC(F)(F)F)NC(=O)CC2(C)C
Activity [6]: inactive
EC50 [3]: > 3000 nM

SMILES: CCN1C(=O)OC(C)(C)c2cc(C)c(-c3cc(/C=C/C(=O)O)ccc3OC(F)(F)F)cc21
EC50 [3]: > 3000 nM

SMILES: CCN1C(=O)CC(C)(C)c2cc(C)c(-c3ccc(/C=C/C(=O)O)cc3OC(F)(F)F)cc21
EC50 [3]: > 3000 nM

SMILES: Cc1cc2c(cc1-c1cc(/C=C/C(=O)O)ccc1OC(F)(F)F)N(CC(F)(F)F)C(=O)CC2(C)C
Activity [1]: 94%
EC50 [2]: 1.8 nM
EC50 [3]: > 3000 nM
EC50 [5]: 126 nM

SMILES: CCn1c(=O)c2c(c3ccc(-c4cc(/C=C/C(=O)O)ccc4OC(F)(F)F)cc31)CCC2
EC50 [2]: 1600 nM
EC50 [3]: > 3000 nM

SMILES: CCn1c(=O)c2c(c3cc(-c4cc(/C=C/C(=O)O)ccc4OC(F)(F)F)ccc31)CCC2
Activity [1]: 125%
EC50 [2]: 96.6 nM
EC50 [3]: > 3000 nM

SMILES: CCN1C(=O)CC(C)(C)c2cc(C)c(-c3ccc(/C=C/C(=O)O)o3)cc21
EC50 [2]: > 10000 nM
EC50 [3]: > 3000 nM

SMILES: CCN1C(=O)CC(C)(C)c2cc(C)c(-c3ccc(/C=C/C(=O)O)s3)cc21
EC50 [2]: 1200 nM
EC50 [3]: > 3000 nM

SMILES: CCN1C(=O)C(C)Oc2cc(C)c(-c3cc(/C=C/C(=O)O)ccc3OC(F)(F)F)cc21 (stereo not drawn)
EC50 [3]: > 3000 nM

SMILES: CCCN1C(=O)CC(C)(C)c2cc(C)c(-c3cc(/C=C/C(=O)O)ccc3OC(F)(F)F)cc21
Activity [1]: 83%
EC50 [2]: 2.1 nM
EC50 [3]: > 3000 nM
EC50 [5]: 131 nM

SMILES: CCN1C(=O)CN(C(C)C)c2cc(C)c(-c3cc(/C=C/C(=O)O)ccc3OC(F)(F)F)cc21
EC50 [3]: > 3000 nM

Stronger by EC50 [3], values ahead:

Activity [1]: 78%
EC50 [2]: 173 nM
EC50 [3]: 39.7 nM
SMILES: CCN1C(=O)C(C)(C)Oc2cc(C)c(-c3cc(/C=C/C(=O)O)ccc3OC(F)(F)F)cc21
Activity (THP-1): 79%

Activity [1]: 64%
EC50 [2]: 18.3 nM
Activity (Homo sapiens [4]): 149%
EC50 [3]: 44 nM
EC50 [5]: > 3000 nM
SMILES: Cc1cc2c(cc1-c1cc(/C=C/C(=O)O)ccc1OCC(F)(F)F)N(C(C)C)C(=O)CC2(C)C
Activity (THP-1): 32%

EC50 [2]: 24.3 nM
EC50 [3]: 200 nM
SMILES: Cc1cc2c(cc1-c1cc(/C=C/C(=O)O)ccc1OC(F)(F)F)N(C)C(=O)CC2(C)C
Activity (THP-1): 56%

Activity [1]: 86%
Activity (Homo sapiens [4]): 240%
EC50 [3]: 163 nM
EC50 [5]: > 3000 nM
SMILES: CCN1C(=O)C(C)(C)Oc2cc(C)c(-c3cc(/C(C)=C/C(=O)O)ccc3OC(F)(F)F)cc21
Activity (THP-1): 76%

Activity [1]: 76%
AUC [14]: 5520 ng·h/mL
EC50 [2]: 67.3 nM
Cmax [18]: 61 ng/mL
half-life [22]: 4.6 h
bioavailability [23]: 51%
Cmax [25]: 844 ng/mL
Cmax [26]: 2120 ng/mL
EC50 [3]: 296 nM
EC50 [5]: > 3000 nM
SMILES: CCN1C(=O)CC(C)(C)c2cc(C)c(-c3cc(/C=C/C(=O)O)ccc3OCC(F)(F)F)cc21
Activity (Rattus norvegicus [7]): 182 mg/dL
Activity (Rattus norvegicus [8]): 249 mg/dL
Activity (Rattus norvegicus [9]): 382 mg/dL
Activity (Rattus norvegicus [10]): 34 mg/dL
Activity (Rattus norvegicus [11]): 440 mg/dL
Activity (Rattus norvegicus [12]): 102 mg/dL
Activity (Rattus norvegicus [13]): 302 mg/dL
Activity (Rattus norvegicus [15]): 126 mg/dL
Activity (Rattus norvegicus [16]): 38 mg/dL
Activity (Rattus norvegicus [17]): 175 mg/dL
Activity (Rattus norvegicus [19]): 16 mg/dL
Activity (Rattus norvegicus [20]): 134 mg/dL
Activity (Mus musculus): inactive
Activity (Rattus norvegicus [21]): 41 mg/dL
Activity (THP-1): 60%
Activity (Rattus norvegicus [24]): 151 mg/dL
Activity (Rattus norvegicus [27]): 341 mg/dL
Activity (Rattus norvegicus [28]): 349 mg/dL

EC50 [2]: 1.8 nM
EC50 [3]: 3.6 nM
SMILES: CCN1C(=O)CC(C)(C)c2cc(C)c(-c3cc(/C=C/C(=O)O)ccc3OC(F)(F)F)cc21
Activity (THP-1): 81%

EC50 [3]: 975 nM
SMILES: CCN1C(=O)CC(C)(C)c2cc(C)c(-c3cc(/C=C/C(=O)O)ccc3OC)cc21

EC50 [3]: 10 nM
SMILES: Cc1cc2c(cc1-c1cc(/C=C/C(=O)O)ccc1OC(F)(F)F)N(C(C)C)C(=O)CC2(C)C
Activity (THP-1): 70%

EC50 [2]: 0.9 nM
EC50 [3]: 180 nM
EC50 [5]: 139 nM
Activity (Homo sapiens [29]): 25%
SMILES: CCN1C(=O)CC(C)(C)c2cc(C)c(-c3cc(/C=C4\SC(=O)NC4=O)ccc3OC(F)(F)F)cc21
Activity (Rattus norvegicus [7]): 216 mg/dL
Activity (Rattus norvegicus [11]): 371 mg/dL
Activity (Rattus norvegicus [16]): 41 mg/dL
Activity (Rattus norvegicus [24]): 126 mg/dL
